The source made the active and inactive calls. The calls are words filed in the database; no cut-off is given here.
Columns and labels:
Type in all cases: functional
Staphylococcus aureus [1] = test: Potentiation of oxacillin induced antibacterial activity against methicillin-resistant Staphylococcus aureus assessed as fold decrease in blaZ gene expression at 50 uM by RT-qPCR analysis
Procedure, shortened: (§1)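 Fold dampening is the relative mRNA level of the gene, normalised to 16S rRNA, in oxacillin-treated cells divided by that in cells cotreated with oxacillin plus carbazole. Carbazole was used at 25 or 50 μM, as given in each line.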

Staphylococcus aureus [2] = test: Potentiation of oxacillin induced antibacterial activity against methicillin-resistant Staphylococcus aureus assessed as fold decrease in blaI gene expression at 50 uM by RT-qPCR analysis; procedure, shortened: as §1
Staphylococcus aureus [3] = test: Potentiation of oxacillin induced antibacterial activity against methicillin-resistant Staphylococcus aureus assessed as fold decrease in mecA gene expression at 50 uM by RT-qPCR analysis; procedure, shortened: as §1
Staphylococcus aureus [4] = test: Potentiation of oxacillin induced antibacterial activity against methicillin-resistant Staphylococcus aureus assessed as fold decrease in mecI gene expression at 50 uM by RT-qPCR analysis; procedure, shortened: as §1
Staphylococcus aureus [5] = test: Potentiation of oxacillin induced antibacterial activity against methicillin-resistant Staphylococcus aureus USA300 harboring stk1 deletion mutant assessed as oxacillin MIC at 50 uM after 18 hrs by CLSI protocol based broth microdilution assay
Staphylococcus aureus [6] = test: Potentiation of oxacillin induced antibacterial activity against methicillin-resistant Staphylococcus aureus USA300 harboring stk1 deletion mutant co-transfected with a plasmid bearing stk1 assessed as fold change in oxacillin MIC at 50 uM after 18 hrs by CLSI protocol based broth microdilution assay
Staphylococcus aureus [7] = test: Upregulation of mecA gene expression in methicillin-resistant Staphylococcus aureus USA300 at 50 uM by RT-PCR method
Staphylococcus aureus [8] = test: Upregulation of mecA gene expression in methicillin-resistant Staphylococcus aureus COL at 50 uM by RT-PCR method
Staphylococcus aureus [9] = test: Potentiation of ampicillin induced antibacterial activity against methicillin-resistant Staphylococcus aureus ATCC 43300 assessed as fold change in ampicillin MIC at 25 uM after 18 hrs by CLSI protocol based broth microdilution assay
Staphylococcus aureus [10] = test: Potentiation of methicillin induced antibacterial activity against methicillin-resistant Staphylococcus aureus ATCC 43300 assessed as fold change in methicillin MIC at 25 uM after 18 hrs by CLSI protocol based broth microdilution assay
Staphylococcus aureus [11] = test: Potentiation of ceftazidime induced antibacterial activity against methicillin-resistant Staphylococcus aureus ATCC 43300 assessed as fold change in ceftazidime MIC at 25 uM after 18 hrs by CLSI protocol based broth microdilution assay
Staphylococcus aureus [12] = test: Potentiation of ceftazidime induced antibacterial activity against methicillin-resistant Staphylococcus aureus USA100 assessed as fold change in ceftazidime MIC at 25 uM after 18 hrs by CLSI protocol based broth microdilution assay
Staphylococcus aureus [13] = test: Potentiation of ceftazidime induced antibacterial activity against methicillin-resistant Staphylococcus aureus USA300 assessed as fold change in ceftazidime MIC at 25 uM after 18 hrs by CLSI protocol based broth microdilution assay
Staphylococcus aureus [14] = test: Potentiation of cefoxitin induced antibacterial activity against methicillin-resistant Staphylococcus aureus USA300 assessed as fold change in cefoxitin MIC at 25 uM after 18 hrs by CLSI protocol based broth microdilution assay
Staphylococcus aureus [15] = test: Potentiation of methicillin induced antibacterial activity against methicillin-resistant Staphylococcus aureus COL assessed as fold change in methicillin MIC at 25 uM after 18 hrs by CLSI protocol based broth microdilution assay
Staphylococcus aureus [16] = test: Potentiation of ceftazidime induced antibacterial activity against methicillin-resistant Staphylococcus aureus COL assessed as fold change in ceftazidime MIC at 25 uM after 18 hrs by CLSI protocol based broth microdilution assay
Staphylococcus aureus [17] = test: Potentiation of oxacillin induced antibacterial activity against methicillin-resistant Staphylococcus aureus assessed as fold decrease in blaI gene expression at 25 uM by RT-qPCR analysis; procedure, shortened: as §1
Staphylococcus aureus [18] = test: Potentiation of oxacillin induced antibacterial activity against methicillin-resistant Staphylococcus aureus assessed as fold decrease in mecA gene expression at 25 uM by RT-qPCR analysis; procedure, shortened: as §1
Staphylococcus aureus [19] = test: Potentiation of oxacillin induced antibacterial activity against methicillin-resistant Staphylococcus aureus assessed as fold decrease in mecI gene expression at 25 uM by RT-qPCR analysis; procedure, shortened: as §1
Staphylococcus aureus [20] = test: Potentiation of ampicillin induced antibacterial activity against methicillin-resistant Staphylococcus aureus ATCC 43300 assessed as ampicillin MIC at 25 uM after 18 hrs by CLSI protocol based broth microdilution assay
Staphylococcus aureus [21] = test: Potentiation of cefoxitin induced antibacterial activity against methicillin-resistant Staphylococcus aureus ATCC 43300 assessed as cefoxitin MIC at 25 uM after 18 hrs by CLSI protocol based broth microdilution assay
Staphylococcus aureus [22] = test: Potentiation of methicillin induced antibacterial activity against methicillin-resistant Staphylococcus aureus USA100 assessed as methicillin MIC at 25 uM after 18 hrs by CLSI protocol based broth microdilution assay
Staphylococcus aureus [23] = test: Potentiation of ampicillin induced antibacterial activity against methicillin-resistant Staphylococcus aureus USA300 assessed as ampicillin MIC at 25 uM after 18 hrs by CLSI protocol based broth microdilution assay
Staphylococcus aureus [24] = test: Potentiation of ampicillin induced antibacterial activity against methicillin-resistant Staphylococcus aureus COL assessed as ampicillin MIC at 25 uM after 18 hrs by CLSI protocol based broth microdilution assay
Staphylococcus aureus [25] = test: Potentiation of oxacillin induced antibacterial activity against methicillin-resistant Staphylococcus aureus USA300 assessed as fold change in oxacillin MIC at 25 uM after 18 hrs by CLSI protocol based broth microdilution assay
Staphylococcus aureus [26] = test: Potentiation of oxacillin induced antibacterial activity against methicillin-resistant Staphylococcus aureus USA300 assessed as oxacillin MIC at 25 uM after 18 hrs by CLSI protocol based broth microdilution assay
Staphylococcus aureus [27] = test: Potentiation of oxacillin induced antibacterial activity against methicillin-resistant Staphylococcus aureus USA300 harboring stk1 deletion mutant assessed as oxacillin MIC at 25 uM after 18 hrs by CLSI protocol based broth microdilution assay
Staphylococcus aureus [28] = test: Potentiation of oxacillin induced antibacterial activity against methicillin-resistant Staphylococcus aureus USA300 harboring stk1 deletion mutant co-transfected with a plasmid bearing stk1 assessed as oxacillin MIC at 25 uM after 18 hrs by CLSI protocol based broth microdilution assay
Staphylococcus aureus [29] = test: Potentiation of oxacillin induced antibacterial activity against methicillin-resistant Staphylococcus aureus USA300 harboring stk1 deletion mutant co-transfected with a plasmid bearing stk1 assessed as fold change in oxacillin MIC at 25 uM after 18 hrs by CLSI protocol based broth microdilution assay
Staphylococcus aureus [30] = test: Upregulation of blaZ gene expression in methicillin-resistant Staphylococcus aureus ATCC 43300 at 25 uM by RT-PCR method
Staphylococcus aureus [31] = test: Upregulation of blaZ gene expression in methicillin-resistant Staphylococcus aureus USA100 at 25 uM by RT-PCR method
Staphylococcus aureus [32] = test: Upregulation of mecA gene expression in methicillin-resistant Staphylococcus aureus ATCC 43300 at 25 uM by RT-PCR method
Staphylococcus aureus [33] = test: Upregulation of mecA gene expression in methicillin-resistant Staphylococcus aureus USA100 at 25 uM by RT-PCR method

Brc1cccc2c1[nH]c1ccccc12
fold change (FC) (Staphylococcus aureus [1]): 3.86
fold change (FC) (Staphylococcus aureus [2]): 1.36
fold change (FC) (Staphylococcus aureus [3]): 1.39
fold change (FC) (Staphylococcus aureus [4]): 0.67
MIC (Staphylococcus aureus [5]): 0.25 µg/mL
fold change (FC) (Staphylococcus aureus [6]): 4
Activity (Staphylococcus aureus [7]): inactive
Activity (Staphylococcus aureus [8]): inactive

Brc1cccc2[nH]c3ccccc3c12
fold change (FC) (Staphylococcus aureus [9]): 2
fold change (FC) (Staphylococcus aureus [10]): 1
fold change (FC) (Staphylococcus aureus [11]): 2
fold change (FC) (Staphylococcus aureus [12]): 1
fold change (FC) (Staphylococcus aureus [13]): 1
fold change (FC) (Staphylococcus aureus [14]): 4
fold change (FC) (Staphylococcus aureus [15]): 1
fold change (FC) (Staphylococcus aureus [16]): 1
fold change (FC) (Staphylococcus aureus [17]): 4.65
fold change (FC) (Staphylococcus aureus [18]): 4
fold change (FC) (Staphylococcus aureus [19]): 1.28
MIC (Staphylococcus aureus [20]): 16 µg/mL
MIC (Staphylococcus aureus [21]): 16 µg/mL
MIC (Staphylococcus aureus [22]): 32 µg/mL
MIC (Staphylococcus aureus [23]): 2 µg/mL
MIC (Staphylococcus aureus [24]): 32 µg/mL
fold change (FC) (Staphylococcus aureus [25]): 4
MIC (Staphylococcus aureus [26]): 8 µg/mL
MIC (Staphylococcus aureus [27]): 0.25 µg/mL
MIC (Staphylococcus aureus [28]): 0.5 µg/mL
fold change (FC) (Staphylococcus aureus [29]): 8
Activity (Staphylococcus aureus [30]): inactive
Activity (Staphylococcus aureus [31]): inactive
Activity (Staphylococcus aureus [32]): inactive
Activity (Staphylococcus aureus [33]): inactive
